Screens (PubChem)
Only some compounds are listed: those with a hit (about 8.9% of all), similar ones and a draw of the others.
HSV augment – HSV replication enhancement; HSV replication augmentation in cells, fold increase; maximum fold increase; hit rate 0.005% among 220,000; in the data active = maximum fold increase above about 1.5; tested in PC3 cells
MT stabilize HCS – stabilizes microtubules in HeLa cells; AID 2205; HeLa tubulin immunostaining HCS, 24 h; share of cells brighter than vehicle mean+2SD; hit rate 0.83% among 200,000; % tubulin-high responders, % at 10 µM;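 active = plate Z-score above 3 for both tubulin-high and condensed-nucleus cell shares, with cell loss under 80%, at 10 µM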;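 also: anti alpha tubulin signal scored within the nucleus-defined area of each cell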
bCat nuc transl – beta-catenin nuclear translocation modulation; HeLa beta-catenin nuclear translocation, immunofluorescence imaging; nuclear translocation activity, % at 5 µM; hit rate 0.3% among 190,000;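 active = nuclear translocation activity above 50% at 5 µM, with a well cell count of 50 or more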;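 also: per-cell ratio of nuclear to cytoplasmic median beta-catenin stain intensity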
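Test system: HeLa cells, endogenous beta-catenin; Compound: single 5 µM dose plus 0.02–20 µM confirmation series; Times: compound exposure 24 h at 37°C; Signal: fluorescence imaging of beta-catenin antibody stain plus DAPI; Read-out: % activation, nuclear-to-cytoplasmic median beta-catenin signal ratio per cell.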
Lmaj promast – Leishmania major promastigote growth inhibition | Leishmania major promastigotes, resazurin fluorescence viability | inhibition, % at 10 µM | hit rate 9% among 200,000 | AID 1063; in the data active = inhibition above about 50%;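 also: promastigotes grown with compound for 44 hours at 28 °C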
Dynein transport – dynein cargo transport inhibition; hit rate 0.47% among 220,000; 3617.4 mouse cells, GR-EGFP nuclear translocation imaging; test concentration mostly 20 µM; stimulated with dexamethasone, 1 µM; stronger effect = lower value; z-score, hits read low;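 active = plate z-score of nuclear minus cytoplasmic receptor signal below a set negative limit, without overly bright fluorescence or cell loss, cut at about -3.5 in these data, passing the limit was not always enough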;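 also: z-score of nuclear minus cytoplasmic ring GR-EGFP intensity difference per well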
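medium = tetracycline-free induction medium containing charcoal-stripped FBS | probe or stimulus = dexamethasone, 1.0 µM final | timing = 48 h induction, then 1 h compound, then 30 min agonist, 37 °C | detection = automated 10x imaging of fixed Hoechst-stained cells | read-out basis = nuclear versus cytoplasmic GR-EGFP signal, averaged per well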
Of the large screens only hits and unclear results are named; the others gave an inactive call.

O=S(=O)(c1ccc(-c2csc(Nc3ccc(Br)cc3)n2)cc1)N1CCCC1	none
COc1ccccc1CN(Cc1nc2ccccc2c(=O)[nH]1)S(=O)(=O)c1ccc2ccccc2c1	Lmaj promast 90
CC(C)CCNC(=O)C(c1ccncc1)N(C(=O)Cn1nnc(-c2ccc(F)cc2)n1)c1ccccc1F (centres undefined)	none
Cc1cc(C)c2ccc(Cl)cc2n1	none (no result: MT stabilize HCS, Lmaj promast)
CCOc1ccccc1N=C1SC(CC(=O)Nc2ccc(OC)cc2OC)C(=O)N1CCC1=CCCCC1 (centres undefined)	Lmaj promast 80
CC1CCCN(c2ccc(C(=O)NCc3ccc4c(c3)OCO4)cc2[N+](=O)[O-])C1 (centres undefined)	none
O=C(Cc1cccs1)NCCc1csc(-c2ccccc2)n1	none (no result: MT stabilize HCS, Lmaj promast)
COc1ccc2nc(SCC(=O)Nc3ccc(S(=O)(=O)N4CCCC4)cc3)c(C#N)cc2c1	Lmaj promast 89.6
CC(NC(=O)c1ccc(Cl)c(Cl)c1)c1ccc(-c2ccccc2)cc1 (centres undefined)	none (no result: MT stabilize HCS, Lmaj promast)
Cc1c(C(=O)NC(=S)Nc2ccc3c4c(cccc24)CC3)cccc1[N+](=O)[O-]	none
CCn1c(/N=C/c2c[nH]c3ccccc23)nc2ccccc21	none
CCn1c(=O)c(C(=O)CN2CCN(Cc3ccc4c(c3)OCO4)CC2)c(N)n(Cc2ccccc2)c1=O	none
O=C(N/N=C/c1c[nH]c2ccccc12)c1cc(-c2ccc3ccccc3c2)n[nH]1	MT stabilize HCS 26, bCat nuc transl 80
CCOC(=O)c1c(C)nc2sc(C(=O)Nc3ccccc3)c(N)c2c1-c1ccc(OC)cc1	Lmaj promast 96.6
O=C(Nc1ncc(S(=O)(=O)c2ccc([N+](=O)[O-])cc2)s1)c1cccc2ccccc12	Lmaj promast 99.7
CN1CCN(c2ccc(Cl)cc2NC(=O)c2ccc([N+](=O)[O-])cc2)CC1	none (no result: MT stabilize HCS, Lmaj promast)
CCN1CCCC1CNC(=O)c1ccc(Sc2ccc(F)cc2)c([N+](=O)[O-])c1 (centres undefined)	Lmaj promast 100
CC(C)NCCOCCSc1ccc(Cl)cc1	Lmaj promast 90
Cc1ccc(S(=O)(=O)N2CCN(C(=O)CSc3nc4ccccc4c(=O)[nH]3)CC2)cc1	none (no result: bCat nuc transl)
COc1ccccc1CN(Cc1ccco1)S(=O)(=O)c1ccc(-n2cnnn2)c(OC)c1	Lmaj promast 73
CCOC(=O)C1CCCN(CCCc2ccccc2)C1 (centres undefined)	Lmaj promast 51
Oc1ccccc1C1Nc2cccc3cccc(c23)N1	none
CN1CCc2nc3sc(C(=O)C45CC6CC(CC(C6)C4)C5)c(N)c3cc2C1	Lmaj promast 96 (no result: HSV augment)
CCCCNC(=O)c1cc(-c2ccc(F)cc2)on1	none
Cc1ccc(N2C(=O)C3NN=C(C(=O)OCc4ccccc4)C3C2=O)c(C)c1 (centres undefined)	none
CCOc1ccc2nc(N/C(N)=N/C(=S)Nc3ccc(OC)cc3)nc(C)c2c1	Lmaj promast 71.9
Cc1ccccc1NC(=S)N/N=C1\CC(C)(C)Oc2ccc(O)cc21	Lmaj promast 83.7
COc1ccc(/C=C2/N=C(SC)NC2=O)cc1OC	none (no result: MT stabilize HCS, Lmaj promast)
CCCCn1c(/C=N/Nc2nc3ccccc3[nH]2)nc2ccccc21	Lmaj promast 100
CCC1CCCCN1S(=O)(=O)c1ccc(C(=O)Nc2nnc(-c3cccs3)o2)cc1 (centres undefined)	Lmaj promast 99.2 (no result: HSV augment)
CN1CCN(C(=S)Nc2cccc(C(F)(F)F)c2)CC1	Lmaj promast 83
COc1cc(OC)cc(-c2nc3ccccc3c(=O)n2OC(=O)c2ccc(C)c(C)c2)c1	Lmaj promast 73
CCCC(=O)NC(c1ccco1)c1c(O)ccc2ccccc12 (centres undefined)	Lmaj promast 57
CCCN1Cc2cccc(C(=O)Nc3ccc4c(c3)OCCO4)c2C1=O	Lmaj promast 69 (no result: bCat nuc transl)
COc1ccccc1CNc1ccc(N2CCCCC2)cc1	none (no result: bCat nuc transl)
O=S(=O)(c1ccc(OCC(O)CNC23CC4CC(CC(C4)C2)C3)c(Cl)c1)N1CCOCC1 (centres undefined)	Lmaj promast 94
[O-]/C(=C(\C(=S)NCc1ccc2c(c1)OCO2)[n+]1ccccc1)c1ccc(Cl)s1	none
CCNc1c([N+](=O)[O-])c(=O)n(CC)c2ccccc12	none (no result: MT stabilize HCS, Lmaj promast)
COc1ccc(NC(=S)NC(C)Cc2cccs2)cc1 (centres undefined)	none
COc1ccc2[nH]c3c(N4CCc5ccccc5C4)ncnc3c2c1	bCat nuc transl 115 (no result: MT stabilize HCS, Lmaj promast)
